Experimental data published in ChEMBL document CHEMBL1122798, “Trypanocidal 1,3-arylene diketone bis(guanylhydrazone)s. Structure-activity relationships among substituted and heterocyclic analogues” (1984).

Assays:
Format in all cases: functional
Mus musculus [1] = test: Compound was tested for Trypanocidal Activity in mice at 60 mg/kg; 0/5
Mus musculus [2] = test: Compound was tested for Trypanocidal Activity in mice at 40 mg/kg; 0/5
Mus musculus [3] = test: Compound was tested for Trypanocidal Activity in mice at 150 mg/kg; 0/5
Mus musculus [4] = test: Compound was tested for Trypanocidal Activity in mice at 100 mg/kg; 0/5
Mus musculus [5] = test: Compound was tested for Trypanocidal Activity in mice at 15 mg/kg; 0/10
Mus musculus [6] = test: Compound was tested for Trypanocidal Activity in mice at 15 mg/kg; 14/25
Mus musculus [7] = test: Compound was tested for Trypanocidal Activity in mice at 100 mg/kg; 1/5
Mus musculus [8] = organism: Mus musculus; test: Effective dose against Trypanosoma brucei infection in mice
Procedure, shortened: (§1)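 Female Swiss-Webster mice (20–25 g) were infected ip with 5×10^4 T. brucei EATRO 110 organisms in fresh mouse blood diluted with minimum essential medium. Groups of 5 or 10 received a single ip dose in normal saline (solution or milled suspension, 20 μL/g) 6 h post-infection. Deaths within 72 h were scored as toxic. Survivors aparasitemic at 28 days (tail-blood wet films, phase contrast) counted as cures. ED50 was computed by Bliss/Litchfield–Wilcoxon, excluding toxic dosages.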

Mus musculus [9] = test: Compound was tested for Trypanocidal Activity in mice at 6 mg/kg; 0/20
Mus musculus [10] = test: Compound was tested for Trypanocidal Activity in mice at 25 mg/kg; 16/20
Mus musculus [11] = test: Compound was tested for Trypanocidal Activity in mice at 10 mg/kg; 11/30
Mus musculus [12] = test: Compound was tested for Trypanocidal Activity in mice at 4 mg/kg; 0/10
Mus musculus [13] = test: Compound was tested for Trypanocidal Activity in mice at 40 mg/kg; 13/15
Mus musculus [14] = test: Compound was tested for Trypanocidal Activity in mice at 60 mg/kg; 5/5
Mus musculus [15] = test: Compound was tested for Trypanocidal Activity in mice at 100 mg/kg; 3/10
Mus musculus [16] = test: Compound was tested for Trypanocidal Activity in mice at 40 mg/kg; 12/25
Mus musculus [17] = test: Compound was tested for Trypanocidal Activity in mice at 25 mg/kg; 1/20
Mus musculus [18] = test: Compound was tested for Trypanocidal Activity in mice at 150 mg/kg; 1/5
Mus musculus [19] = test: Compound was tested for Trypanocidal Activity in mice at 10 mg/kg; 0/5
Mus musculus [20] = test: Compound was tested for Trypanocidal Activity in mice at 60 mg/kg; 9/25; procedure, shortened: as §1
Mus musculus [21] = test: Compound was tested for Trypanocidal Activity in mice at 6 mg/kg; 0/5
Mus musculus [22] = test: Compound was tested for Trypanocidal Activity in mice at 25 mg/kg; 0/15
Mus musculus [23] = test: Compound was tested for Trypanocidal Activity in mice at 6 mg/kg; 20/20
Mus musculus [24] = test: Compound was tested for Trypanocidal Activity in mice at 4 mg/kg; 9/10
Mus musculus [25] = test: Compound was tested for Trypanocidal Activity in mice at 0.4 mg/kg; 19/35
Mus musculus [26] = test: Compound was tested for Trypanocidal Activity in mice at 0.25 mg/kg; 0/30
Mus musculus [27] = test: Compound was tested for Trypanocidal Activity in mice at 2.5 mg/kg; 20/20
Mus musculus [28] = test: Compound was tested for Trypanocidal Activity in mice at 10 mg/kg; 10/10
Mus musculus [29] = test: Compound was tested for Trypanocidal Activity in mice at 0.15 mg/kg; 0/10
Mus musculus [30] = test: Compound was tested for Trypanocidal Activity in mice at 1.5 mg/kg; 10/10
Mus musculus [31] = test: Compound was tested for Trypanocidal Activity in mice at 1.0 mg/kg; 8/10
Mus musculus [32] = test: Compound was tested for Trypanocidal Activity in mice at 15 mg/kg; 10/10
Mus musculus [33] = test: Compound was tested for Trypanocidal Activity in mice at 25 mg/kg; 4/5
Mus musculus [34] = test: Compound was tested for Trypanocidal Activity in mice at 0.6 mg/kg; 20/30
Mus musculus [35] = test: Compound was tested for Trypanocidal Activity in mice at 25 mg/kg; 0/5
Mus musculus [36] = test: Compound was tested for Trypanocidal Activity in mice at 15 mg/kg; 0/5
Mus musculus [37] = test: Compound was tested for Trypanocidal Activity in mice at 40 mg/kg; 1/5
Mus musculus [38] = test: Compound was tested for Trypanocidal Activity in mice at 15 mg/kg; 16/20
Mus musculus [39] = test: Compound was tested for Trypanocidal Activity in mice at 6 mg/kg; 9/20
Mus musculus [40] = test: Compound was tested for Trypanocidal Activity in mice at 25 mg/kg; 7/10
Mus musculus [41] = test: Compound was tested for Trypanocidal Activity in mice at 10 mg/kg; 14/20
Mus musculus [42] = test: Compound was tested for Trypanocidal Activity in mice at 4 mg/kg; 0/5

C/C(=N\NC(=N)N)c1cc(/C(C)=N/NC(=N)N)c(C)nc1C.CS(=O)(=O)O.Cl.Cl
Cures/total (Mus musculus [1]): 0 | Cures/total (Mus musculus [2]): 0 | Cures/total (Mus musculus [3]): 0 | Cures/total (Mus musculus [4]): 0 | Cures/total (Mus musculus [5]): 0

C/C(=N\NC(=N)N)c1ccc(/C(C)=N/NC(=N)N)s1.CC(C)O.Cl
Cures/total (Mus musculus [6]): 14 | Cures/total (Mus musculus [7]): 1 | ED50 (Mus musculus [8]): 14 mg/kg | Cures/total (Mus musculus [9]): 0 | Cures/total (Mus musculus [10]): 16 | Cures/total (Mus musculus [11]): 11 | Cures/total (Mus musculus [12]): 0 | Cures/total (Mus musculus [13]): 13 | Cures/total (Mus musculus [14]): 5

C/C(=N\NC(=N)N)c1cc(/C(C)=N/NC(=N)N)cc([N+](=O)[O-])c1.Cl
Cures/total (Mus musculus [15]): 3 | Cures/total (Mus musculus [16]): 12 | Cures/total (Mus musculus [17]): 1 | Cures/total (Mus musculus [18]): 1 | Cures/total (Mus musculus [5]): 0 | Cures/total (Mus musculus [19]): 0 | Cures/total (Mus musculus [20]): 9 | Cures/total (Mus musculus [21]): 0

CCCC/C(=N\NC(=N)N)c1cccc(/C(CCCC)=N/NC(=N)N)c1.Cl
Cures/total (Mus musculus [1]): 0 | Cures/total (Mus musculus [2]): 0 | Cures/total (Mus musculus [22]): 0

C/C(=N\NC(=N)N)c1cc(/C(C)=N/NC(=N)N)cc(/C(C)=N/NC(=N)N)c1.Cl
Cures/total (Mus musculus [23]): 20 | ED50 (Mus musculus [8]): 0.47 mg/kg | Cures/total (Mus musculus [24]): 9 | Cures/total (Mus musculus [1]): 0 | Cures/total (Mus musculus [25]): 19 | Cures/total (Mus musculus [2]): 0 | Cures/total (Mus musculus [26]): 0 | Cures/total (Mus musculus [27]): 20 | Cures/total (Mus musculus [28]): 10 | Cures/total (Mus musculus [29]): 0 | Cures/total (Mus musculus [30]): 10 | Cures/total (Mus musculus [31]): 8 | Mice cured (number) (Mus musculus [32]): 10 | Cures/total (Mus musculus [33]): 4 | Cures/total (Mus musculus [34]): 20

Br.C/C(=N\NC1=NCCN1)c1cccc(/C(C)=N/NC2=NCCN2)c1
Cures/total (Mus musculus [35]): 0 | Cures/total (Mus musculus [2]): 0 | Cures/total (Mus musculus [19]): 0 | Cures/total (Mus musculus [36]): 0

C/C(=N\NC(=N)N)c1cc(O)cc(/C(C)=N/NC(=N)N)c1.Cl
Cures/total (Mus musculus [37]): 1 | ED50 (Mus musculus [8]): 7.3 mg/kg | Cures/total (Mus musculus [1]): 0 | Cures/total (Mus musculus [38]): 16 | Cures/total (Mus musculus [39]): 9 | Cures/total (Mus musculus [40]): 7 | Cures/total (Mus musculus [41]): 14 | Cures/total (Mus musculus [42]): 0

C/C(=N\NC(=N)N)c1cccc(/C(C)=N/NC(=N)N)c1[N+](=O)[O-].Cl
Cures/total (Mus musculus [35]): 0 | Cures/total (Mus musculus [2]): 0 | Cures/total (Mus musculus [5]): 0
